Assay [1] has as its system Paracentrotus lividus. Description: Antiproliferative activity against sea urchin embryo assessed as cleavage arrest compound treated at 45 to 55 mins prior to first mitotic cycle completion and measured at 2.5 to 5.5 hrs post fertilization. The assay is classed as functional. Put shortly: (§1)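 Fertilized eggs were treated 8−20 min after fertilization. The embryos were held at room temperature in filtered seawater as a monolayer of up to 2000 embryos/mL. Compounds were given as 2-fold decreasing concentrations from a 10 mM DMSO stock diluted 10-fold in 95% EtOH, with DMSO ≤0.05% and EtOH ≤1%. Embryos were scored by light microscopy. The value is the effective threshold concentration, measured in duplicate.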

Assay [2] relates to Paracentrotus lividus. Description: Antiproliferative activity against sea urchin embryo assessed as cleavage alteration compound treated at 45 to 55 mins prior to first mitotic cycle completion and measured at 2.5 to 5.5 hrs post fertilization. The assay is classed as functional. Put shortly:
as §1

A short description of assay [3]: Growth inhibition of human NCI60 cells at 10 uM after 48 hrs by SRB assay. The assay is classed as functional. The conditions noted are these: NCI60, 48 h, read-out: GI. Put shortly:
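Tested in the NCI60 single-dose screen at 10 μM. The value is the mean percent inhibition of cell growth across the panel.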

Assay [4] has as its system Paracentrotus lividus. Description: Microtubule destabilizing activity in sea urchin embryo assessed as embryo spinning compound treated just after hatching at 8 to 10 hrs post fertilization and measured after 15 mins to 20 hrs of treatment.
The subject of the next assay is OVCAR-8. Description: Growth inhibition of human OVCAR8 cells after 48 hrs by SRB assay. The assay is classed as functional, cell-based. Put shortly:
(§2)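 Tested in the NCI60 anticancer drug screen. GI50 is the concentration giving 50% cell growth inhibition. For the panel-wide line, the value is the mean GI50 across the panel.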

Another assay relates to NCI/ADR-RES. Kind of assay: Growth inhibition of human NCI/ADR-RES cells after 48 hrs by SRB assay. The assay is classed as functional, cell-based. Put shortly: as §2
Another assay deals with K562. Kind of assay: Growth inhibition of human K562 cells after 48 hrs by SRB assay. The assay is classed as functional. The note with it: K562, 48 h. Put shortly:
as §2

For another assay, the system named is SR. Kind of assay: Growth inhibition of human SR cells after 48 hrs by SRB assay. The assay is classed as functional. Put shortly:
as §2

A short description of assay [5]: Growth inhibition of human NCI60 cells after 48 hrs by SRB assay. The assay is classed as functional. The conditions noted are these: NCI60, 48 h. Put shortly: as §2
The subject of a further assay is HL-60(TB). Kind of assay: Growth inhibition of human HL-60(TB) cells after 48 hrs by SRB assay. The note with it: HL-60, 48 h. The assay is classed as functional. Put shortly: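 Tested in the NCI60 anticancer drug screen. HL-60(TB) is one of the leukemia lines in the panel. Value reported as GI50, the concentration needed for 50% inhibition of cell growth.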

In another assay the test system is KM12. Description: Growth inhibition of human KM12 cells after 48 hrs by SRB assay. The conditions noted are these: KM12, 48 h. The assay is classed as functional. Put shortly: as §2
The test system of a further assay is SW-620. Kind of assay: Growth inhibition of human SW620 cells after 48 hrs by SRB assay. The assay is classed as functional. The note with it: SW-620, 48 h. Put shortly:
as §2

The next assay relates to OVCAR-3. Description: Growth inhibition of human OVCAR3 cells after 48 hrs by SRB assay. The assay is classed as functional. The conditions noted are these: OVCAR-3, 48 h. Put shortly:
as §2

A further assay has as its system NCI-H522. Kind of assay: Growth inhibition of human NCI-H522 cells after 48 hrs by SRB assay. The assay is classed as functional. The note with it: NCI-H522, 48 h. Put shortly: as §2
The subject of a further assay is MDA-MB-435. Description: Growth inhibition of human MDA-MB-435 cells after 48 hrs by SRB assay. The assay is classed as functional. The note with it: MDA-MB-435, 48 h. Put shortly:
as §2

This note sets out measurements from ChEMBL document CHEMBL2407076, “cis-Restricted 3-aminopyrazole analogues of combretastatins: synthesis from plant polyalkoxybenzenes and biological evaluation in the cytotoxicity and phenotypic sea urchin embryo assays” (2013).

SMILES strings stand for the structures. The source made the active and inactive calls.

In the case of `COc1ccc(-c2c(N)n[nH]c2-c2cc3c(c(OC)c2OC)OCO3)cc1`, the EC with Paracentrotus lividus [1], in the assay on Paracentrotus lividus [2] and in the assay with Paracentrotus lividus [4] was over 4 µM each time. The inhibition of growth at 10 µM in assay [3] turned out to be 3.38%.
Regarding `COc1ccc(-c2c(N)n[nH]c2-c2cc(OC)c(OC)c(OC)c2)cc1`, the EC was 1 µM with Paracentrotus lividus [1], 0.1 µM in the assay with Paracentrotus lividus [2] and over 10 µM in the assay on Paracentrotus lividus [4]. The “growth inhibition (GI)” value with OVCAR-8 and in the assay with NCI/ADR-RES was “Active” in each case. Also, the concentration for 50% growth inhibition (GI50) was under 0.1 µM in the assay on K562; under 0.1 µM with SR; 0.302 µM in assay [5]; under 0.1 µM with HL-60(TB); under 0.1 µM with KM12; under 0.1 µM in the assay with SW-620. In addition, in the assay with OVCAR-3, the concentration for 50% growth inhibition (GI50) was under 0.1 µM. Moreover, the inhibition of growth at 10 µM in [3] amounted to 75.8%.
For `COc1ccc(-c2[nH]nc(N)c2-c2cc(OC)c3c(c2)OCO3)cc1`, the EC is over 4 µM with Paracentrotus lividus [1], 0.2 µM with Paracentrotus lividus [2] and over 10 µM in the assay with Paracentrotus lividus [4]. Besides, the “growth inhibition (GI)” value in the assay on OVCAR-8 and in the assay on NCI/ADR-RES was “Active” throughout. Further, the GI50 in assay [5] was 4.37 µM. For the same compound, in assay [3], the inhibition of growth at 10 µM amounted to 46%.
On to `COc1ccc(-c2c(N)n[nH]c2-c2cc(OC)c3c(c2OC)OCO3)cc1`, for which the EC was over 4 µM in the assay on Paracentrotus lividus [1], 4 µM with Paracentrotus lividus [2] and over 4 µM with Paracentrotus lividus [4].
As for `COc1ccc(-c2c(N)n[nH]c2-c2cc(OC)c3c(c2)OCCO3)cc1`, the EC is over 4 µM with Paracentrotus lividus [1], 1 µM in the assay with Paracentrotus lividus [2] and over 5 µM in the assay on Paracentrotus lividus [4]. Besides, the inhibition of growth at 10 µM in assay [3] is 32%.
On the same counts, the results for `COc1ccc(-c2c(N)n[nH]c2-c2cc(OC)c3c(c2)OCO3)cc1` are over 4 µM, 1 µM, over 5 µM and 18.1%.
`COc1ccc(-c2[nH]nc(N)c2-c2cc3c(c(OC)c2OC)OCO3)cc1`: the EC in the assay with Paracentrotus lividus [1], in the assay on Paracentrotus lividus [2] and in the assay on Paracentrotus lividus [4] was over 4 µM each time.
As to `COc1ccc(-c2[nH]nc(N)c2-c2cc(OC)c3c(c2OC)OCO3)cc1`, the EC in the assay with Paracentrotus lividus [1], in the assay with Paracentrotus lividus [2] and in the assay with Paracentrotus lividus [4] was over 4 µM in each case.
Regarding `COc1ccc(-c2[nH]nc(N)c2-c2cc(OC)c(OC)c(OC)c2)cc1`, the values for the EC with Paracentrotus lividus [1], with Paracentrotus lividus [2] and in the assay on Paracentrotus lividus [4] were 0.05 µM, 0.01 µM and 1 µM, respectively. The “growth inhibition (GI)” value in the assay with OVCAR-8 and with NCI/ADR-RES was “Active” in each case. Besides, the concentration for 50% growth inhibition (GI50) is under 0.01 µM in the assay with NCI-H522, under 0.01 µM in the assay on MDA-MB-435 and 0.046 µM in [5]. The inhibition of growth at 10 µM in [3] amounted to 89.2%.
